Data reported in ChEMBL document CHEMBL4610092, “Cytotoxic Nitrogenated Azaphilones from the Deep-Sea-Derived Fungus Chaetomium globosum MP4-S01-7” (J Nat Prod, 2020).

Columns and labels:
[1] = test system: MGC-803; assay: Cytotoxicity against human MGC803 cells assessed as reduction in cell viability measured after 72 hrs by CCK8 assay; format: functional, cell-based; conditions: MGC-803, 72 h
Procedure, shortened: (§1)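 MGC803 or AGS cells (RPMI 1640, 10% FBS, 5% CO₂, 37 °C) plated at 3 × 10³ per well overnight, then exposed to 0.1–10 μM for 72 h. Viability was read by CCK8 absorbance at 450 nm, and IC₅₀ was calculated from the concentration series.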

[2] = test system: AGS; assay: Cytotoxicity against human AGS cells assessed as reduction in cell viability measured after 72 hrs by CCK8 assay; format: functional, cell-based; procedure, shortened: as §1
[3] = test system: MGC-803; assay: Induction of apoptosis in human MGC803 cells assessed as necrotic cells at 0.2 uM measured after 48 hrs FITC-A/PE-A staining based flow cytometry (reference value: 0.9 to 2.18%); format: functional
[4] = test system: MGC-803; assay: Induction of apoptosis in human MGC803 cells measured after 48 hrs FITC-A/PE-A staining based flow cytometry; format: functional, cell-based
[5] = test system: AGS; assay: Induction of apoptosis in human AGS cells assessed as viable cells at 5 uM measured after 48 hrs FITC-A/PE-A staining based flow cytometry (reference value: 92.05 to 93.85%); format: functional; conditions: read-out: Activity
[6] = test system: MGC-803; assay: Induction of apoptosis in human MGC803 cells assessed as viable cells at 0.5 uM measured after 48 hrs FITC-A/PE-A staining based flow cytometry (reference value: 94.89 to 96.41%); format: functional; conditions: MGC-803, 48 h, read-out: Activity
[7] = test system: AGS; assay: Induction of apoptosis in human AGS cells assessed as late apoptotic cells at 0.2 uM measured after 48 hrs FITC-A/PE-A staining based flow cytometry (reference value: 1.89 to 3.49%); format: functional
[8] = test system: AGS; assay: Induction of apoptosis in human AGS cells assessed as necrotic cells at 1 uM measured after 48 hrs FITC-A/PE-A staining based flow cytometry (reference value: 1.35 to 2.69%); format: functional
[9] = test system: MGC-803; assay: Induction of apoptosis in human MGC803 cells assessed as late apoptotic cells at 1 uM measured after 48 hrs FITC-A/PE-A staining based flow cytometry (reference value: 0.67 to 0.82%); format: functional
[10] = test system: AGS; assay: Induction of apoptosis in human AGS cells assessed as viable cells at 0.5 uM measured after 48 hrs FITC-A/PE-A staining based flow cytometry (reference value: 92.05 to 93.85%); format: functional; conditions: read-out: Activity
[11] = test system: MGC-803; assay: Induction of apoptosis in human MGC803 cells assessed as viable cells at 5 uM measured after 48 hrs FITC-A/PE-A staining based flow cytometry (reference value: 94.89 to 96.41%); format: functional; conditions: MGC-803, 48 h, read-out: Activity
[12] = test system: MGC-803; assay: Induction of apoptosis in human MGC803 cells assessed as early apoptotic cells at 0.2 uM measured after 48 hrs FITC-A/PE-A staining based flow cytometry (reference value: 0.59 to 3.54%); format: functional
[13] = test system: MGC-803; assay: Induction of apoptosis in human MGC803 cells assessed as necrotic cells at 1 uM measured after 48 hrs FITC-A/PE-A staining based flow cytometry (reference value: 0.9 to 2.18%); format: functional
[14] = test system: MGC-803; assay: Induction of apoptosis in human MGC803 cells assessed as necrotic cells at 0.5 uM measured after 48 hrs FITC-A/PE-A staining based flow cytometry (reference value: 0.9 to 2.18%); format: functional
[15] = test system: AGS; assay: Induction of apoptosis in human AGS cells assessed as necrotic cells at 0.2 uM measured after 48 hrs FITC-A/PE-A staining based flow cytometry (reference value: 1.35 to 2.69%); format: functional
[16] = test system: MGC-803; assay: Induction of apoptosis in human MGC803 cells assessed as necrotic cells at 5 uM measured after 48 hrs FITC-A/PE-A staining based flow cytometry (reference value: 0.9 to 2.18%); format: functional
[17] = test system: AGS; assay: Induction of apoptosis in human AGS cells assessed as late apoptotic cells at 1 uM measured after 48 hrs FITC-A/PE-A staining based flow cytometry (reference value: 1.89 to 3.49%); format: functional
[18] = test system: AGS; assay: Induction of apoptosis in human AGS cells assessed as viable cells at 0.2 uM measured after 48 hrs FITC-A/PE-A staining based flow cytometry (reference value: 92.05 to 93.85%); format: functional; conditions: read-out: Activity
[19] = test system: AGS; assay: Induction of apoptosis in human AGS cells assessed as necrotic cells at 0.5 uM measured after 48 hrs FITC-A/PE-A staining based flow cytometry (reference value: 1.35 to 2.69%); format: functional
[20] = test system: AGS; assay: Induction of apoptosis in human AGS cells assessed as early apoptotic cells at 1 uM measured after 48 hrs FITC-A/PE-A staining based flow cytometry (reference value: 1.77 to 2.91%); format: functional
[21] = test system: AGS; assay: Induction of apoptosis in human AGS cells assessed as late apoptotic cells at 5 uM measured after 48 hrs FITC-A/PE-A staining based flow cytometry (reference value: 1.89 to 3.49%); format: functional
[22] = test system: AGS; assay: Induction of apoptosis in human AGS cells assessed as early apoptotic cells at 5 uM measured after 48 hrs FITC-A/PE-A staining based flow cytometry (reference value: 1.77 to 2.91%); format: functional
[23] = test system: MGC-803; assay: Induction of apoptosis in human MGC803 cells assessed as viable cells at 0.2 uM measured after 48 hrs FITC-A/PE-A staining based flow cytometry (reference value: 94.89 to 96.41%); format: functional; conditions: MGC-803, 48 h, read-out: Activity
[24] = test system: MGC-803; assay: Induction of apoptosis in human MGC803 cells assessed as early apoptotic cells at 1 uM measured after 48 hrs FITC-A/PE-A staining based flow cytometry (reference value: 0.59 to 3.54%); format: functional
[25] = test system: MGC-803; assay: Induction of apoptosis in human MGC803 cells assessed as early apoptotic cells at 0.5 uM measured after 48 hrs FITC-A/PE-A staining based flow cytometry (reference value: 0.59 to 3.54%); format: functional
[26] = test system: AGS; assay: Induction of apoptosis in human AGS cells assessed as necrotic cells at 5 uM measured after 48 hrs FITC-A/PE-A staining based flow cytometry (reference value: 1.35 to 2.69%); format: functional
[27] = test system: AGS; assay: Induction of apoptosis in human AGS cells assessed as early apoptotic cells at 0.5 uM measured after 48 hrs FITC-A/PE-A staining based flow cytometry (reference value: 1.77 to 2.91%); format: functional
[28] = test system: AGS; assay: Induction of apoptosis in human AGS cells measured after 48 hrs FITC-A/PE-A staining based flow cytometry; format: functional, cell-based
[29] = test system: MGC-803; assay: Induction of apoptosis in human MGC803 cells assessed as viable cells at 1 uM measured after 48 hrs FITC-A/PE-A staining based flow cytometry (reference value: 94.89 to 96.41%); format: functional; conditions: MGC-803, 48 h, read-out: Activity
[30] = test system: AGS; assay: Induction of apoptosis in human AGS cells assessed as early apoptotic cells at 0.2 uM measured after 48 hrs FITC-A/PE-A staining based flow cytometry (reference value: 1.77 to 2.91%); format: functional
[31] = test system: MGC-803; assay: Induction of apoptosis in human MGC803 cells assessed as late apoptotic cells at 0.5 uM measured after 48 hrs FITC-A/PE-A staining based flow cytometry (reference value: 0.9 to 2.18%); format: functional
[32] = test system: AGS; assay: Induction of apoptosis in human AGS cells assessed as late apoptotic cells at 0.5 uM measured after 48 hrs FITC-A/PE-A staining based flow cytometry (reference value: 1.89 to 3.49%); format: functional
[33] = test system: AGS; assay: Induction of apoptosis in human AGS cells assessed as viable cells at 1 uM measured after 48 hrs FITC-A/PE-A staining based flow cytometry (reference value: 92.05 to 93.85%); format: functional; conditions: read-out: Activity
[34] = test system: MGC-803; assay: Induction of apoptosis in human MGC803 cells assessed as late apoptotic cells at 5 uM measured after 48 hrs FITC-A/PE-A staining based flow cytometry (reference value: 0.67 to 0.82%); format: functional
[35] = test system: MGC-803; assay: Induction of apoptosis in human MGC803 cells assessed as late apoptotic cells at 0.2 uM measured after 48 hrs FITC-A/PE-A staining based flow cytometry (reference value: 0.9 to 2.18%); format: functional
[36] = test system: MGC-803; assay: Induction of apoptosis in human MGC803 cells assessed as early apoptotic cells at 5 uM measured after 48 hrs FITC-A/PE-A staining based flow cytometry (reference value: 0.59 to 3.54%); format: functional

C/C=C(\C)C(=O)C1=C2C3=CN(C/C=C(\C)CCC=C(C)C)C(/C=C/[C@@H](C)CC)=CC3=C(Cl)C(=O)[C@@]2(C)OC1=O
IC50 [1]: 0.72 µM
IC50 [2]: 0.12 µM

C/C=C(\C)C(=O)C1=C2C3=CN(CC=C(C)C)C(/C=C/[C@@H](C)CC)=CC3=C(Cl)C(=O)[C@@]2(C)OC1=O
IC50 [1]: 6.8 µM
IC50 [2]: 2 µM

C/C=C(\C)C(=O)C1=C2C3=COC(/C=C/[C@@H](C)CC)=CC3=C(Cl)C(=O)[C@@]2(C)OC1=O [CHAETOVIRIDIN E]
IC50 [1]: > 10 µM
IC50 [2]: > 10 µM

CC(=O)O[C@H]1C(=O)[C@@]2(C)[C@H]([C@H](OC(=O)c3ccccc3)[C@]3(O)C[C@H](OC(=O)[C@H](O)[C@@H](NC(=O)c4ccccc4)c4ccccc4)C(C)=C1C3(C)C)[C@]1(OC(C)=O)CO[C@@H]1C[C@@H]2O [PACLITAXEL]
IC50 [1]: 3.8 µM

CC[C@H](C)/C=C/C1=CC2=C(Cl)C(=O)[C@@]3(C)OC(=O)C(C(=O)[C@H](C)[C@@H](C)O)=C3C2=CN1C/C=C(\C)CCC=C(C)C
Activity [3]: 0.7%
Activity [4]: Dose-dependent effect
viability at 5 µM [5]: 9.55%
viability at 0.5 µM [6]: 96.1%
Activity [7]: 4.34%
Activity [8]: 5.05%
Activity [9]: 6.91%
viability at 0.5 µM [10]: 88.1%
viability at 5 µM [11]: 6.51%
Activity [12]: 2.79%
Activity [13]: 6.78%
Activity [14]: 0.73%
Activity [15]: 2.94%
Activity [16]: 1.74%
Activity [17]: 23.07%
viability at 0.2 µM [18]: 89.6%
Activity [19]: 2.92%
Activity [20]: 18.59%
Activity [21]: 86.44%
Activity [22]: 2.33%
viability at 0.2 µM [23]: 96.1%
IC50 [1]: 0.78 µM
Activity [24]: 1.33%
Activity [25]: 2.55%
Activity [26]: 1.67%
Activity [27]: 3.49%
Activity [28]: Dose-dependent effect
viability at 1 µM [29]: 85%
Activity [30]: 3.16%
Activity [31]: 0.63%
IC50 [2]: 0.12 µM
Activity [32]: 5.54%
viability at 1 µM [33]: 53.3%
Activity [34]: 91.5%
Activity [35]: 0.41%
Activity [36]: 0.25%
